Measured values as given in ChEMBL document CHEMBL3600295, “Synthesis and biological evaluation of a series of fatty acid amides from Echinacea” (Bioorg Med Chem Lett, 2015).
Calls of active or inactive are those of the source. The rule behind the calls is not given here.

Assays:
RAW264.7 [1] = test: Effect on TNFalpha production in mouse RAW264.7 cells at 100 uM incubated for 18 hrs by ELISA method; assay type: cell-based; conditions: raw264.7, 18 h
Summary of the method: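 Compound alone, without LPS, was added to RAW 264.7 murine macrophage-like cells and incubated 18 h. TNF-α in culture supernatants was quantified by commercial ELISA and compared with levels from unstimulated cells.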

RAW264.7 [2] = test: Inhibition of LPS-induced TNFalpha production in mouse RAW264.7 cells at 100 uM incubated for 18 hrs by ELISA method; assay type: functional; conditions: for inhibition at 100 µM: RAW264.7, 18 h
Summary of the method: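 RAW 264.7 cells were co-treated with compound plus 10 ng/mL LPS (R595) for 18 h. Supernatant TNF-α was measured by commercial ELISA and compared with cells stimulated with LPS only.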

RAW264.7 [3] = test: Cytotoxicity against mouse RAW264.7 cells at 100 uM incubated for 18 hrs by LDH release assay; assay type: cell-based; conditions: raw264.7, 18 h
Summary of the method: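 RAW 264.7 murine macrophage-like cells were treated with compound for 18 h. Culture supernatants were then collected and assayed for lactate dehydrogenase activity released from dead or dying cells, using a commercial LDH cytotoxicity kit. Vehicle and lysis-buffer controls were included. Data are means ± SD, n = 2.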

Row | SMILES | Activity (RAW264.7 [1]) | inhibition at 100 µM (RAW264.7 [2]) | Activity (RAW264.7 [3]) | inhibition (RAW264.7 [2])
1 | CCCCCCCCCCCC(=O)NCc1ccccc1 [N-BENZYLDODECANAMIDE] | Non-toxic | 32.4% | Non-toxic | 
2 | CCCC(=O)NCC(C)C | Non-toxic |  | Non-toxic | Active
3 | CCCCCCCC(=O)NCC(C)C | Non-toxic |  | Non-toxic | Active
4 | CCCCCCCCC/C=C/C(=O)NCC(C)C | Non-toxic |  | Non-toxic | Active
5 | CCCCCCCCCCCC(=O)NCC(C)CC (stereo not drawn) | Non-toxic |  | Non-toxic | Active
6 | CCCCCCCCCCCC(=O)NCC(C)C | Non-toxic |  | Non-toxic | Active
7 | CCCCCCCCCC(=O)NCC(C)C [TETRAHYDROPELLITORINE] | Non-toxic |  | Non-toxic | Active
8 | CCCCCCCCC/C=C/C(=O)NCC(C)CC (stereo not drawn) | Non-toxic |  | Toxic | Active
9 | CCCCCCCCCCCc1nc(C(C)C)cs1 |  |  | Non-toxic | inactive
10 | CCCCCC(=O)NCC(C)C | Non-toxic |  | Non-toxic | Active
11 | CCCCCCC/C=C/C=C/C(=O)NCC(C)C | Non-toxic |  | Non-toxic | Active
12 | CCCCCCCCCCCC(=O)NCCCCCC | Non-toxic |  | Non-toxic | Active
13 | CCCCCCCCC/C=C/C(=O)NCc1ccccc1 | Non-toxic | 29.8% | Non-toxic | 
14 | CCCCCCCCCCCc1nc(CC(C)C)cs1 |  |  | Non-toxic | inactive
15 | CCCCCCCCCCCCNCC(C)C | Non-toxic | 99.8% | Toxic | 
